Screening data from PubChem.
PAFAH1B3 inh = blocks human PAF acetylhydrolase 1B catalytic subunit 3; Q15102; recombinant PAFAH1B3, FP-rhodamine probe, fluorescence polarization; inhibition, % at 3.39 µM; 0.28% of 340,000 active;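 active means inhibition above the screen-wide average of all tested compounds plus 3 SD, cut at about 25% in these data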;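 further: 0% = enzyme with DMSO only and 100% = wells lacking PAFAH1B3 protein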
Target sequence (Q15102 whole entry, looked up): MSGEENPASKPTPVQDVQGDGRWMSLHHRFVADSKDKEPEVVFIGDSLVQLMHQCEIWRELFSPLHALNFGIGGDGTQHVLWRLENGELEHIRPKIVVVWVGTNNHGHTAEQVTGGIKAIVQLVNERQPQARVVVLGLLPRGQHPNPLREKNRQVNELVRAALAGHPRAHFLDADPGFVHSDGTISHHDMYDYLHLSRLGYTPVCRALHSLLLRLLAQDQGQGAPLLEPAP
PAFAH1B2 FP inh = blocks human PAF acetylhydrolase 1b catalytic subunit 2; P68402; recombinant PAFAH1B2, FP-rhodamine activity probe, fluorescence polarization; inhibition, % at 3.39 µM; 1.2% of 340,000 active; AID 492953;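 active means inhibition above the mean of all tested compounds plus 3 SD, cut at about 24% in these data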;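 further: 0% = enzyme with DMSO and 100% = wells lacking PAFAH1B2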
TDP2 absorb = TDP2 (human) inhibition, absorbance primary screen; 0.34% of 370,000 active; recombinant TDP2, T5PNP hydrolysis, p-nitrophenol absorbance 415 nm; O95551; inhibition, % at 12.8 µM;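 active means inhibition above the mean of all tested compounds plus 3 SD, set per campaign, cut at about 25% in these data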;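 further: 0% = DMSO with enzyme and 100% = buffer with substrate but no TDP2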
Target sequence (O95551 whole entry, looked up): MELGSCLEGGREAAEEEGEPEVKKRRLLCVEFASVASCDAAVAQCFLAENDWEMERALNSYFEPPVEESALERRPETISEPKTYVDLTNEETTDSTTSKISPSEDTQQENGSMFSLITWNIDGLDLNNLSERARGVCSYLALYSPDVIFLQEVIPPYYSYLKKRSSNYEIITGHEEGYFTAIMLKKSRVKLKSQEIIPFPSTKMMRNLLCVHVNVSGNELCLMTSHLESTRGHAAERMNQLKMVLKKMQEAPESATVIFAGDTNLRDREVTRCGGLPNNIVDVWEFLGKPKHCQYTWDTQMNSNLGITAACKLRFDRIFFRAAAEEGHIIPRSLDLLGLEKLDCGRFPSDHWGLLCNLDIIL
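System – recombinant human TDP2 · Amount – 120 nM TDP2 per well · Buffer or medium – Mg2+-containing Tris-HCl buffer, pH 7.5 · Reagent – T5PNP substrate, 5 mM · Dosing – 12.8 µM single point, 1% DMSO · Incubation – 2 h at 37 °C · Measured by – epi absorbance · Read-out basis – percent inhibition · Benchmarks – high control without enzyme, low control DMSO plus TDP2 · Repeats – singlicate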
Apaf1 inhib = inhibitors of human Apaf-1 apoptosome | reconstituted apoptosome caspase-3 activity, DEVD-Rh110 fluorescence | 0.71% of 330,000 active | O14727 | inhibition, % at 20 µM; active means inhibition of at least 40% at 20 µM;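 further: plate controls were DMSO wells for no effect and DEVD-CHO caspase inhibitor wells for full effect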
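System: reconstituted apoptosome with Apaf-1, cytochrome c, caspase-9, procaspase-3, dATP; Signal: Rh110 fluorescence intensity; Schedule: 30 min compound preincubation, 50 min activation, room temperature; Reagent: cytochrome c trigger plus (Z-DEVD)2-Rh110 caspase-3 substrate.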
PAFAH2 inh = inhibitors of human PAFAH2; AID 492956; recombinant PAFAH2, FP-rhodamine activity probe, fluorescence polarization; inhibition, % at 3.39 µM; 0.99% of 340,000 active;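 active means inhibition above the mean over all tested compounds plus 3 SD, cut at about 30% in these data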;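 further: inhibitors block probe labeling of enzyme so polarization drops; 0% = enzyme with DMSO and 100% = wells lacking PAFAH2 protein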
Apaf-1 inh conf = confirmation of Apaf-1 inhibitors | reconstituted apoptosome, caspase-3 DEVD-Rh110 fluorescence | inhibition, % at 20 µM | shares compounds with Apaf1 inhib | 25% of 1,800 active;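 active means mean inhibition of at least 40% at 20 µM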;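 further: plate controls were DMSO wells for no effect and DEVD-CHO caspase inhibitor control wells for full effect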
Rh110 quench = counter-screen for Apaf-1 inhibitors: fluorescence interference | shares compounds with Apaf1 inhib | Rh110 fluorescence interference, quenched caspase reaction | AID 504615 | 1,800 tested, under 10 active | activation (fluorescence interference), % at 20 µM;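 active means signal rise of 40% or more at 20 µM, treated as a fluorescence artifact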
Fluor interf inh = counter-screen for Apaf-1 inhibitors: fluorescence interference, dose response; AID 588538; 460 tested, under 10 active; shares compounds with Apaf1 inhib; fluorescence interference counterscreen, Apaf-1 assay format; IC50, µM; call rule not given here
Starred values were filed as active, the others as inactive; x = no result given. Most compounds without a hit are left out; they make up all but 2.3% or so of the library.

SMILES	PAFAH1B3 inh	PAFAH1B2 FP inh	TDP2 absorb	Apaf1 inhib	PAFAH2 inh	Apaf-1 inh conf	Rh110 quench	others
COC(=O)[C@]12C[C@H](CC(=O)N3CCC(c4ccccc4)CC3)C(=O)N(CCc3ccc(OC)c(OC)c3)C1=C[C@H](COCc1ccccc1)O[C@@H]2C	x	x	-9	x	x	x	x
COCCN1CCCc2nc(-c3ccc(Br)cc3)ccc21	x	x	6	x	x	x	x
CCCCCn1c(N2CCC(Cc3ccccc3)CC2)nc2c1c(=O)[nH]c(=O)n2C	-3	16	x	46*	2	32	11
Cc1nnc(C)n1N=Cc1ccc(Cl)c([N+](=O)[O-])c1	x	x	6	x	x	x	x
Cc1[nH]n(-c2ccccc2)c(=O)c1/C=N/NC(=O)c1ccc(O)cc1O	18	12	x	73*	-1	84*	9	Fluor interf inh=>100
Cc1ccc(CNC(=O)c2c(-c3ccccc3Cl)noc2C)cc1	10	5	0	7	-10	x	x
CC(=O)C1(C(=O)Nc2cc(C)cc(C)c2)CC(c2ccccn2)=NO1 (stereo not drawn)	x	x	-10	x	x	x	x
CCC(CC)c1nnc(NC(=O)CN2C(=O)c3ccccc3C2=O)s1	6	6	10	87*	2	4	-3
CCCCCCCCCC[N+](C)(C)CC/C=C1/c2ccccc2Sc2ccc(Cl)cc21	8	2	x	81*	-6	88*	36	Fluor interf inh=>100
C=CCN1C=C2C(=O)C(C)(OC(=O)CCC(=O)OC)C(=O)C(Br)=C2C=C1c1ccc(OC)cc1 (stereo not drawn)	15	2	x	67*	14	61*	9	Fluor interf inh=>100
CCC[C@H]1[C@@H](OC(=O)NCc2ccco2)CC[C@@]23CCCN2C(=O)CCC[C@@H]13	x	x	10	x	x	x	x
CCCN(CC1CC1)c1nc(N)c2c(N)nc(OC)cc2c1C#N	11	12	3	93*	12	6	1
CC1CCN(C2=C(NS(=O)(=O)c3ccccc3)C(=O)c3ccccc3C2=O)CC1	11	6	0	60*	10	34	6
CC(=O)C1=C(O)C(=O)N(CCc2c[nH]c3ccccc23)C1c1ccc(C)cc1 (stereo not drawn)	12	5	7	4	4	x	x
CN(Cc1ccccc1)C(=O)CN1C(=O)NC(C)(c2ccc(C(C)(C)C)cc2)C1=O (stereo not drawn)	15	9	-2	42*	4	20	4
O=C(COC(=O)c1ccccc1C(F)(F)F)NC(=O)NCc1ccco1	4	3	-7	1	0	x	x
CCN1CCN(c2ccc(S(=O)(=O)N3CCOCC3)cc2NC(=O)CC(C)C)CC1	8	1	-4	50*	5	37	4
COC(=O)[C@]12C[C@H](CC(=O)NCc3cccc(C(F)(F)F)c3)C(=O)N(Cc3cccc4ccccc34)C1=C[C@H](C1CCCC1)O[C@@H]2C	x	x	4	x	x	x	x
Cc1ccc2nc(-c3ccc(NC(=S)NC4CC(C)(C)NC(C)(C)C4)cc3)sc2c1	3	-1	-14	50*	1	42*	10	Fluor interf inh=>100
CC(=O)N1CCN(C(=S)NC(=O)C23CC4CC(CC(C4)C2)C3)CC1	1	6	-4	48*	-1	3	-8
O=c1oc2cc(O)c(Cl)cc2c2ccccc12	6	-2	-5	-2	0	x	x
CCCCN1CN2Cc3cc(OC)ccc3C2CS1(=O)=O (stereo not drawn)	x	x	10	x	x	x	x
O=C(OCC(=O)C12CC3CC(CC(C3)C1)C2)c1ccccc1O	-2	12	0	-5	10	x	x
CCCCC1=CC2=C(c3ccco3)C(=O)C(C)(OC(=O)c3ccc(OC)cc3)C(=O)C2=CN1C1CC1 (stereo not drawn)	-9	5	6	40*	7	14	2
CC(C)(C)OC(=O)N1CCC(N[C@@H](Cc2ccccc2)C(=O)NCC(c2ccccc2)c2ccccc2)(C(=O)NC2CCCCC2)CC1	x	x	-5	x	x	x	x
SMILES	PAFAH1B3 inh	PAFAH1B2 FP inh	TDP2 absorb	Apaf1 inhib	PAFAH2 inh	Apaf-1 inh conf	Rh110 quench	others
CCCN(CC(=O)Nc1ccccc1C)C(=O)C1CC(=O)N(c2ccccc2C(C)CC)C1 (stereo not drawn)	2	2	-1	48*	-1	33	4
CN1CCc2cc3c(c4c2[C@H]1[C@H](O)c1ccccc1-4)OCO3	10	4	4	48*	17	34	3
CCN1CCN(Cc2ccc(NC(=O)c3ccc(C)c(NC(=O)C(=O)c4c[nH]c5ccccc45)c3)cc2C(F)(F)F)CC1	-9	-10	-8	74*	-49	35	1
CC(C)NC(=O)N[C@H]1C[C@@H]2O[C@H](CO)CC[C@@H]2O[C@@H]1CCc1ccc(-c2ccc(F)cc2)cc1	x	x	6	x	x	x	x
COc1ccc(CCNC(=O)C(=O)NCC2CCCN2S(=O)(=O)c2ccc(OC)cc2)cc1 (stereo not drawn)	10	0	13	61*	1	12	11
COC(=O)c1c(NC(=O)c2nc3ccccc3s2)sc2c1CC(C)(C)NC2(C)C	-6	-1	6	58*	-2	18	7
O=C(NCc1ccccn1)Nc1ccc(Cl)c(Cl)c1	11	7	0	7	-3	x	x
CCS(=O)(=O)c1ccc(O)c(NC(=O)Nc2ccc(C(C)(C)C)cc2)c1	1	11	-9	-3	8	x	x
Cc1ccc(C)c(S(=O)(=O)/N=C2\C=C(NS(=O)(=O)c3ccccc3)C(=O)c3ccccc32)c1	25	6	18	78*	17	59*	18
CCCC(=O)OCCNc1cc(SCc2ccco2)c2nonc2c1[N+](=O)[O-]	5	4	13	57*	7	-1	0
